The results in this text go back to ChEMBL document CHEMBL2203170, “Synthesis, DNA-PK inhibition, anti-platelet activity studies of 2-(N-substituted-3-aminopyridine)-substituted-1,3-benzoxazines and DNA-PK and PI3K inhibition, homology modelling studies of 2-morpholino-(7,8-di and 8-substituted)-1,3-benzoxazines” (Eur J Med Chem, 2012).

Experiment [1] concerns the target DNA-dependent protein kinase catalytic subunit (Homo sapiens, UniProt P78527). In words: Inhibition of DNA-PK using EPPLSQEAFADLWKK as substrate after 5 mins by ADP-Glo kinase assay. (ADP-Glo first removes unused ATP, then detects ADP through luciferase.)
Experiment [2] in a line: Antiplatelet activity against human platelet assessed as inhibition of collagen-induced platelet aggregation incubated for 2 mins before collagen induction by two-channel platelet aggregometer. In kind it is functional, cell-based. The method in brief:
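Venous blood from healthy, drug-free volunteers collected into trisodium citrate 22.0 g/L. Aggregation was measured optically in a two-channel aggregometer, following an earlier protocol.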

Experiment [3] has as its target T1, Phosphatidylinositol 4,5-bisphosphate 3-kinase catalytic subunit delta isoform (Homo sapiens, UniProt O00329).
T1 sequence (O00329 whole entry): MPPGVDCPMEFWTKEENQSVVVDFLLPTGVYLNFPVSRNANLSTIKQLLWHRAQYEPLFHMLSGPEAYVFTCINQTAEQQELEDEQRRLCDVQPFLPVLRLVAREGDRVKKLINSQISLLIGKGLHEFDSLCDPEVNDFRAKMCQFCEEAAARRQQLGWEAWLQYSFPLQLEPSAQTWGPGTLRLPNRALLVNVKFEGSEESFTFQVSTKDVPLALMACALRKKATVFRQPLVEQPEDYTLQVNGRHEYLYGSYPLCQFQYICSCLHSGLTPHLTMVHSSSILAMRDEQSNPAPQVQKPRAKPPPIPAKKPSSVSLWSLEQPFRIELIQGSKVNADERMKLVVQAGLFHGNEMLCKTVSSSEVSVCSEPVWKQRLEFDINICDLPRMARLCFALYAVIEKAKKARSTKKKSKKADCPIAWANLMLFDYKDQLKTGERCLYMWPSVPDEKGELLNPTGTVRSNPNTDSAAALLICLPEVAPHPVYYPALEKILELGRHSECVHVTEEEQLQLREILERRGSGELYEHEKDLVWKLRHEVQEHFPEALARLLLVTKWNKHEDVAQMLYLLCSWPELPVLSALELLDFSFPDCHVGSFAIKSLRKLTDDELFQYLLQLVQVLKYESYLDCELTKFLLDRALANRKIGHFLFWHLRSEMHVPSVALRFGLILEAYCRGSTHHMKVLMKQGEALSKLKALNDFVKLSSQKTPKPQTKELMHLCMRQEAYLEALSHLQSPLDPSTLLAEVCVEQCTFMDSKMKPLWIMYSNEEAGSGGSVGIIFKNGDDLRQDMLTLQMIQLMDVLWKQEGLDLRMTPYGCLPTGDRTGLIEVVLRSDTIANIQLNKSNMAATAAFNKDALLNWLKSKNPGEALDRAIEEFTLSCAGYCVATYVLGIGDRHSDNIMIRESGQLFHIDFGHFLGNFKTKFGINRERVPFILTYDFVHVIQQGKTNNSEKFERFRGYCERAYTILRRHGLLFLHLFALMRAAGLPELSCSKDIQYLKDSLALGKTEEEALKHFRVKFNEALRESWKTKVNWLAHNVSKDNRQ
Nature of the experiment: Inhibition of PI3Kdelta by HTRF assay in presence of ATP. (In TR-FRET formats the signal depends on donor and acceptor labels being close together.)

In experiment [4] the target is Phosphatidylinositol 4,5-bisphosphate 3-kinase catalytic subunit alpha isoform (Homo sapiens, UniProt P42336). In words: Inhibition of PI3Kalpha by HTRF assay in presence of ATP.
Phosphatidylinositol 4,5-bisphosphate 3-kinase catalytic subunit alpha isoform, sequence (P42336 whole entry, canonical isoform): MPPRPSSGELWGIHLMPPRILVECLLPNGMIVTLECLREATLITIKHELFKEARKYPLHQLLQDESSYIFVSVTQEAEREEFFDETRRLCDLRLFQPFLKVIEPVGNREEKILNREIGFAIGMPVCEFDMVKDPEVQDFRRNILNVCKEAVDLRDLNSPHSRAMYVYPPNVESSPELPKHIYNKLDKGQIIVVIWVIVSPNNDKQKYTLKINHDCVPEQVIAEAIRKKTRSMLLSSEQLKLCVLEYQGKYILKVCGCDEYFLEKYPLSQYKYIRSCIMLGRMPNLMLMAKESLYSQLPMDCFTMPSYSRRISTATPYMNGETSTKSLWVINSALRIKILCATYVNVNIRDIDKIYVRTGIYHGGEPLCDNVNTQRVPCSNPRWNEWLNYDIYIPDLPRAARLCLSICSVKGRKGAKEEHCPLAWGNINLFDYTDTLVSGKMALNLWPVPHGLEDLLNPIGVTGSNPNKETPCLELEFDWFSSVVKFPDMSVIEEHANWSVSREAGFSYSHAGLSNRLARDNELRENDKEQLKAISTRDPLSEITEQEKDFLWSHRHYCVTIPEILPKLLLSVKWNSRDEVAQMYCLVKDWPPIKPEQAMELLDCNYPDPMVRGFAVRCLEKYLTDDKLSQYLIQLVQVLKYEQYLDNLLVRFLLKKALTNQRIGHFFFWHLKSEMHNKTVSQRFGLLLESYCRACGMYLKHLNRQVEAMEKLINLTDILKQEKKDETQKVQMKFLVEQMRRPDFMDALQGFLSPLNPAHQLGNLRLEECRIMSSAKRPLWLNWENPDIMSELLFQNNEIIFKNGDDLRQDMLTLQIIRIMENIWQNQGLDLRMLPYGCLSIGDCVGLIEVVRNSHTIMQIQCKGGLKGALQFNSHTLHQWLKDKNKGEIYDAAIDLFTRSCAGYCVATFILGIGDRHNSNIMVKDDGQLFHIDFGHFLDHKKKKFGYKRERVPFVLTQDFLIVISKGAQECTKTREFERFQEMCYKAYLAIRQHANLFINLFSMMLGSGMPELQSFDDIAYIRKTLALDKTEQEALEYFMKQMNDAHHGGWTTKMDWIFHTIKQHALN
The target of experiment [5] is Phosphatidylinositol 4,5-bisphosphate 3-kinase catalytic subunit gamma isoform (Homo sapiens, UniProt P48736). In words: Inhibition of PI3Kgamma by HTRF assay in presence of ATP.
The target of experiment [6] is Phosphatidylinositol 4,5-bisphosphate 3-kinase catalytic subunit beta isoform (Homo sapiens, UniProt P42338). Nature of the experiment: Inhibition of PI3Kbeta by HTRF assay in presence of ATP.

DNA-dependent protein kinase catalytic subunit, sequence (P78527 whole entry): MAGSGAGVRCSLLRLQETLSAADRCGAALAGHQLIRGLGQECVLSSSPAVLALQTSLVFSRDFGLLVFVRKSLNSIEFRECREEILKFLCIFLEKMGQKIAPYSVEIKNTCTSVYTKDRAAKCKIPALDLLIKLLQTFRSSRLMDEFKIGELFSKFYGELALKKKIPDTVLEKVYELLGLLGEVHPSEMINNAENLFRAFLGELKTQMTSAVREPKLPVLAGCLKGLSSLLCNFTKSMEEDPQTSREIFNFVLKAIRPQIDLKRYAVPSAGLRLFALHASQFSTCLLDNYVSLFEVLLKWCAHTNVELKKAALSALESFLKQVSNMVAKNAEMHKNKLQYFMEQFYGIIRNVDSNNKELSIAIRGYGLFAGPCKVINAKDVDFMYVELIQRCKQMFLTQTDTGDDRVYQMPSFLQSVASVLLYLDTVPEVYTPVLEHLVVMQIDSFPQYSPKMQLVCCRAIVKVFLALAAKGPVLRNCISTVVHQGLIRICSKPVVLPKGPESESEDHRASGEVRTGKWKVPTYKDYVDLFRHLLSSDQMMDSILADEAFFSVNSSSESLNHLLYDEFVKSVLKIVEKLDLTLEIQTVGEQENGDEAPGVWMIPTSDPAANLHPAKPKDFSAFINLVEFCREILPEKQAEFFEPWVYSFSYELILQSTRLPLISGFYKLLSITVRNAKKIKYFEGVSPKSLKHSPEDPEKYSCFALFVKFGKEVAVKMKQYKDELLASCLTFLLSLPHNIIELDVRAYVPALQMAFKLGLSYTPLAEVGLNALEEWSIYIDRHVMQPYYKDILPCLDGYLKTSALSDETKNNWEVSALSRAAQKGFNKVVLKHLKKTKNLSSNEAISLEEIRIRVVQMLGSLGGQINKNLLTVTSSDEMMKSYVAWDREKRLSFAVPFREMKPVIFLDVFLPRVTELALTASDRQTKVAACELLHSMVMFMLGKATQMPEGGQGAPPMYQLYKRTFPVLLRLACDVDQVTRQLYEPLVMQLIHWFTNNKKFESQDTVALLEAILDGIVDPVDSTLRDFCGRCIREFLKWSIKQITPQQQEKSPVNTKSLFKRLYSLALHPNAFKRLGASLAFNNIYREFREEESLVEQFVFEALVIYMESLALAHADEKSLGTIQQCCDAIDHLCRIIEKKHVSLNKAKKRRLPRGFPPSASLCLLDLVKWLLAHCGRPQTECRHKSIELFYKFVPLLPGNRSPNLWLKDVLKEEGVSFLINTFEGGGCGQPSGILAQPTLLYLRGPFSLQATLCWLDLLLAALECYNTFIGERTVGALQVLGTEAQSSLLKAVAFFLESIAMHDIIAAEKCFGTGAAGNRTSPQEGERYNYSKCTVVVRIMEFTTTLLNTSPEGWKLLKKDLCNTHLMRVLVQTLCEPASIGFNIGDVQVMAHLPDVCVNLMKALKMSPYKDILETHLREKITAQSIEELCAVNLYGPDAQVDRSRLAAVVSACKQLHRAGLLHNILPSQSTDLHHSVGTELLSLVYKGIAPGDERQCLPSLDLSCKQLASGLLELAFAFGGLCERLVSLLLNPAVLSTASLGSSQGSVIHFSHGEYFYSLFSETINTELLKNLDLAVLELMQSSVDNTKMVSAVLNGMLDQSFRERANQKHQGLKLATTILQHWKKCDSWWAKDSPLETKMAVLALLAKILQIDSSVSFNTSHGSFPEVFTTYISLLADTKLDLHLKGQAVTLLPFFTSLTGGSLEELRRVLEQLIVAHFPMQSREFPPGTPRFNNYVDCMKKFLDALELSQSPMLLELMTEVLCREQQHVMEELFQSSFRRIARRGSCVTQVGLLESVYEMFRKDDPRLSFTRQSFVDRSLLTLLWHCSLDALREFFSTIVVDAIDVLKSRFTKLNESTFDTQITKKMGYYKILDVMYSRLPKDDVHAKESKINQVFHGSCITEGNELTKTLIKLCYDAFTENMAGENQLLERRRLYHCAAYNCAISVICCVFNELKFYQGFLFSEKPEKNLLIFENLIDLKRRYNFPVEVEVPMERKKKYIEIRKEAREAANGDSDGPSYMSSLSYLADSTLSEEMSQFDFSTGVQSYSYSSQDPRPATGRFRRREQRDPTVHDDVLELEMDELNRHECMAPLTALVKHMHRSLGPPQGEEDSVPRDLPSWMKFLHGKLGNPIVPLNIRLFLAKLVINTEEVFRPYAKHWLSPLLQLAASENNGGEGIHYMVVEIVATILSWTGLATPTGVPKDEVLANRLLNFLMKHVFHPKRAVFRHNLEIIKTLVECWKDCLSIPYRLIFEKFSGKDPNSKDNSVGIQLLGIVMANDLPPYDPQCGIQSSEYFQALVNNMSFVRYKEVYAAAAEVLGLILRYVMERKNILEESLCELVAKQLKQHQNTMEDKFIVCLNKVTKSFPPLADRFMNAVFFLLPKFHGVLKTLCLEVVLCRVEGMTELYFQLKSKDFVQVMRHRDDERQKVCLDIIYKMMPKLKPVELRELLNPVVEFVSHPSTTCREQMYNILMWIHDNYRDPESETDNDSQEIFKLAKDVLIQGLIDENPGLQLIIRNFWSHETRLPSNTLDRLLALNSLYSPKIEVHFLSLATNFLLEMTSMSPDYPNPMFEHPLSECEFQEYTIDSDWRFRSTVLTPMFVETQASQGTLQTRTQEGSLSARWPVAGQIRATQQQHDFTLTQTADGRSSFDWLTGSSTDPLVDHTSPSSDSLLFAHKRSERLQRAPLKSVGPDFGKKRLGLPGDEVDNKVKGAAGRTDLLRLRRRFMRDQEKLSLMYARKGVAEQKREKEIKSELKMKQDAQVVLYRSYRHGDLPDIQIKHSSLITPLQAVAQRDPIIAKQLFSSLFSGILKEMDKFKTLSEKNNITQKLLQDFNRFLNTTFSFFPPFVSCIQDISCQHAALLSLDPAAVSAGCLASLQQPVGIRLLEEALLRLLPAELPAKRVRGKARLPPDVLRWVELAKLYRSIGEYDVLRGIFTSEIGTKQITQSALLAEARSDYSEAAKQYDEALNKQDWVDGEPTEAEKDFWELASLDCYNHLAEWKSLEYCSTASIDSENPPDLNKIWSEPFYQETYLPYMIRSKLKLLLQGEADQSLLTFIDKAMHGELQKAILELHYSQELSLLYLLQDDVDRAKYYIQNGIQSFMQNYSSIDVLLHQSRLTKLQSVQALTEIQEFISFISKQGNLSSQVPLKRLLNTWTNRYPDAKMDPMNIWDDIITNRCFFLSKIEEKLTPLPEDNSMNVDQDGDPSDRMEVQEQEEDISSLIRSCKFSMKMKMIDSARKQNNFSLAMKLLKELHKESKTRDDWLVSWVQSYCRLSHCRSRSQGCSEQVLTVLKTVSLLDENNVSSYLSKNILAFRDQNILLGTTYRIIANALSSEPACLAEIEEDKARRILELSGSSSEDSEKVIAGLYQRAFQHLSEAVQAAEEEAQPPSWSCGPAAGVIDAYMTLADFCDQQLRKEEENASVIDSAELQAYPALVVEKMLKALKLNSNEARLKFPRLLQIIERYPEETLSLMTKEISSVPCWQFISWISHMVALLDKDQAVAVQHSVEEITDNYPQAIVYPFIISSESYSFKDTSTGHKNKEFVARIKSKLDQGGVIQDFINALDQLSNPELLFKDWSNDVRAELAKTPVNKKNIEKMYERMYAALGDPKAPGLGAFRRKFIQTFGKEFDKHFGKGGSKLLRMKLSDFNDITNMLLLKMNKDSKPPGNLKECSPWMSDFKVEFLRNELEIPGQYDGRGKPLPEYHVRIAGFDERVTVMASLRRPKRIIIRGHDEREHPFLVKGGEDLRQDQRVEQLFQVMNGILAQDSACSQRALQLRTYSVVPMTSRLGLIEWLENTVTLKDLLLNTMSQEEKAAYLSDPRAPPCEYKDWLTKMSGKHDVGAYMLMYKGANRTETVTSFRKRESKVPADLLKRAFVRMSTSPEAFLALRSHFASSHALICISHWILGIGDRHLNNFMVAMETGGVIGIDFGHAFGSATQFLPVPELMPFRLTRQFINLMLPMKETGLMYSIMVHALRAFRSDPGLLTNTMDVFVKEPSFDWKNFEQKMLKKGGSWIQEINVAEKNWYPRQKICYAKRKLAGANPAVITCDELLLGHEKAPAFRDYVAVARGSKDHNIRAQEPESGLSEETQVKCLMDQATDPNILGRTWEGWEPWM

In general, IC50 refers to the concentration at which inhibition is half-maximal. On to `Cc1c(OCc2cccnc2)ccc2c(=O)nc(N(Cc3cccnc3)c3cccnc3)oc12`, for which the IC50 in experiment [1] turned out to be 2.5 µM; in experiment [2], 10 µM.
Turning to `O=c1nc(N(Cc2cccnc2)c2cccnc2)oc2c(OCc3cccnc3)cccc12`, inhibition in experiment [1] was half-maximal at 13.5 µM (IC50).
`O=c1nc(N(Cc2ccncc2)c2cccnc2)oc2cc(OCc3ccncc3)ccc12`: the half-inhibitory concentration (IC50) in experiment [2] came out at 55 µM.
Consider `O=c1nc(N2CCOCC2)oc2c(-c3ccccc3)cccc12`, for which the IC50 in experiment [1] is 0.3 µM; in experiment [3], 0.95 µM; in experiment [4], 4.07 µM; in experiment [5] it was 1.5 µM; in experiment [6] it was 3.36 µM.
For the molecule `Cc1cccc2c(=O)nc(N(Cc3ccccn3)c3cccnc3)oc12`, half-maximal inhibition in experiment [1] (IC50) was put at 25.2 µM.
The molecule `Cc1c(OCc2ccccn2)ccc2c(=O)nc(N3CCOCC3)oc12` yielded a concentration for half-maximal inhibition (IC50) in experiment [1] of 1.3 µM.
`Cc1c(OCc2ccncc2)ccc2c(=O)nc(N3CCOCC3)oc12`: the IC50 in experiment [1] is 1.2 µM.
On to `Cc1c(OCc2cccnc2)ccc2c(=O)nc(N3CCOCC3)oc12`, for which the IC50 turned out to be 0.28 µM in experiment [1]; 2.02 µM in experiment [3]; 0.13 µM in experiment [4]; 0.72 µM in experiment [5]; 0.14 µM in experiment [6].
In experiment [1], `O=c1nc(N2CCOCC2)oc2c(OCc3cccnc3)cccc12` showed a half-maximal inhibitory concentration (IC50) of 0.36 µM.
As to `Cc1cccc2c(=O)nc(N(Cc3cccnc3)c3cccnc3)oc12`, the IC50 in experiment [2] was 100 µM.
Take `Cc1c(OCCN2CCN(C)CC2)ccc2c(=O)nc(N3CCOCC3)oc12`: the half-inhibitory concentration (IC50) was 0.5 µM in experiment [1]; no less than 100 µM in experiment [3]; no less than 100 µM in experiment [4]; no less than 100 µM in experiment [5]; no less than 100 µM in experiment [6].
`CN1CCN(CCOc2ccc3c(=O)nc(N4CCOCC4)oc3c2)CC1` yielded an IC50 in experiment [1] of 6.8 µM.
As to `O=c1nc(N(Cc2ccccn2)c2cccnc2)oc2cc(OCc3ccccn3)ccc12`, inhibition in experiment [1] was half-maximal at 5.7 µM (IC50).
As for `O=c1nc(N2CCOCC2)oc2c(OCc3ccccn3)cccc12`, the midpoint of inhibition in experiment [1], the IC50, lay at 0.62 µM.
Regarding `Cc1c(OCc2ccccc2)ccc2c(=O)n(Cc3ccccc3)c(=O)oc12`, the half-maximal inhibitory concentration (IC50) in experiment [2] is 85 µM.
Turning to `O=c1nc(N2CCOCC2)oc2c(OCc3ccncc3)cccc12`, 1.6 µM corresponded to half-maximal inhibition in experiment [1] (IC50).
As for `O=c1nc(N(Cc2cccnc2)c2cccnc2)oc2c(-c3ccccc3)cccc12`, the IC50 in experiment [2] was determined as 65 µM.
`Cc1c(OCc2cccnc2)ccc2c(=O)n(Cc3cccnc3)c(=O)oc12`: the IC50 in experiment [1] was determined as 10 µM; in experiment [2] it was 75 µM.
As for `Cc1c(OCc2ccccn2)ccc2c(=O)n(Cc3ccccn3)c(=O)oc12`, the IC50 in experiment [2] came out at 85 µM.
In experiment [1], `O=c1nc(N2CCOCC2)oc2cc(OCc3ccccn3)ccc12` yielded an IC50 of 2.7 µM.
Take `O=c1nc(N(Cc2ccccn2)c2cccnc2)oc2c(OCc3ccccn3)cccc12`: in experiment [1], the 50% inhibitory concentration (IC50) came out at 7.8 µM.
Turning to `O=c1nc(Nc2cccnc2)oc2c(-c3ccccc3)cccc12`, the concentration for half-maximal inhibition (IC50) in experiment [2] worked out at 76 µM.
Same read-out and setting: next, `O=c1nc(Nc2cccnc2)oc2ccccc12`: 90 µM; `Cc1c(OCc2ccccn2)ccc2c(=O)nc(N(Cc3ccccn3)c3cccnc3)oc12`: 35 µM.
On to `O=c1nc(N2CCOCC2)oc2cc(OCc3ccncc3)ccc12`, for which, in experiment [1], half-maximal inhibition (IC50) required 4.2 µM.
`CN1CCN(CCOc2cccc3c(=O)nc(N4CCOCC4)oc23)CC1` displayed an IC50 in experiment [1] of 1.7 µM.
Molecule `O=c1nc(N(Cc2cccnc2)c2cccnc2)oc2cc(OCc3cccnc3)ccc12` yielded a 50% inhibitory concentration (IC50) in experiment [1] of 14.8 µM.
On to `O=c1nc(N(Cc2ccncc2)c2cccnc2)oc2c(-c3ccccc3)cccc12`, for which the IC50 in experiment [2] stood at 75 µM.
`O=c1nc(N2CCOCC2)oc2cc(OCc3cccnc3)ccc12`: in experiment [1], the IC50 was 2.5 µM.
